In ChEMBL document CHEMBL1255475, “Mutant prevention concentrations of four carbapenems against gram-negative rods” (2010):

Assays:
Type in all cases: functional
Details in all cases: read-out: IZ
Escherichia coli [1] = experiment: Antibacterial activity against beta-lactamase-positive ESBL-positive Escherichia coli assessed as […] in zone of inhibition at 30 ug by disk diffusion method
In short: (§1)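 ESBL screen of β-lactamase-positive enteric isolates by disk diffusion using cefotaxime and ceftazidime disks (30 μg each) alone.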

Escherichia coli [2] = experiment: Antibacterial activity against beta-lactamase-positive ESBL-positive Escherichia coli assessed as […] in zone of inhibition at 30 ug by disk diffusion method in presence of clavulanic acid
In short: (§2)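 ESBL confirmation by disk diffusion using cefotaxime and ceftazidime disks (30 μg each) combined with a 10 μg clavulanic acid disk, compared against the disks alone.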

Klebsiella pneumoniae [3] = experiment: Antibacterial activity against beta-lactamase-positive ESBL-positive sKlebsiella pneumoniae assessed as decrease in zone of inhibition at 30 ug by disk diffusion method; in short: as §1
Klebsiella pneumoniae [4] = experiment: Antibacterial activity against beta-lactamase-positive ESBL-positive Klebsiella pneumoniae assessed as […] in zone of inhibition at 30 ug by disk diffusion method in presence of clavulanic acid; in short: as §2

Measured: zone of inhibition at 30 µg/disc

O=C(O)[C@H]1/C(=C/CO)O[C@@H]2CC(=O)N21 [CLAVULANIC ACID]
≥ 5 mm: all assays above
